Published values of several laboratories.
Each line is one published result; the experiments were not run side by side.
Target: Phosphatidylinositol 4-kinase beta (PI4KB, Homo sapiens, UniProt Q9UBF8)

| SMILES | test | setting | remaining binding [%] |
| --- | --- | --- | --- |
| c1cncc(-c2cccc(Nc3nccc(NC4CCCCC4)n3)c2)c1 | binding, competition with immobilised ligand | 10 µM | 1.1 |
| O=C(c1ccc(Nc2nccc(-c3cc4ccccc4s3)n2)cc1)N1CCC(N2CCCC2)CC1 | binding, competition with immobilised ligand | 1 µM | 58 |
| CN(C)c1ncc(F)c(-c2cnn3ncccc23)n1 | binding | 1 µM | 100 |
| CC(=O)C1=C(C)N(c2cccc(C(F)(F)F)c2)C(=O)N[C@@H]1c1ccc(C#N)nc1 | cell-free assay, competition with immobilised ligand | 1 µM | 100 |
| Nc1ncc2c(n1)-c1c([nH]c3ccc(C#CC4CC4)cc13)CCCC2 | binding, competition with immobilised ligand | 1 µM | 100 |
| N[C@@H]1CCN(c2nccc(-c3cnn4ncccc34)n2)C1 | binding | 1 µM | 80 |
| O=C(Nc1c[nH]nc1C(=O)NC1CCNCC1)c1cc(F)cc(F)c1 | binding, competition with immobilised ligand | 1 µM | 100 |
| CN(C)C(=O)Cn1cc(-c2nc([C@@](C)(c3ccc(-c4cnc(N)nc4)cc3)C3CC3)no2)cn1 | cell-free assay, competition with immobilised ligand | 1 µM | 92 |
| CNC(=O)[C@@H]1CC[C@@H](n2c(-c3ccc4cnccc4c3)nc3ccc(C(=O)NCc4cccc(C(N)=O)c4)cc32)C1 | binding, competition with immobilised ligand | 1 µM | 96 |
| CCOC(=O)c1cc2cc(-c3cc(C(=O)NCc4ccc(C(=O)O)cc4)nn3C)ccc2[nH]1 | cell-free assay, competition with immobilised ligand | 0.1 µM | 79 |
| FC(F)(F)Oc1cccc(-c2cnc3ccc(-c4ccncc4)nn23)c1 | binding, competition with immobilised ligand | 5 µM | 0.05 |
| F[C@@H]1CCN(c2nccc(-c3cnn4ncccc34)n2)C1 | binding | 1 µM | 89 |
| O=C(c1ccc(Nc2ncc(Cl)c(-c3ccc(Cl)s3)n2)cc1)N1CCC(N2CCCC2)CC1 | binding, competition with immobilised ligand | 1 µM | 100 |
| COc1ccnn2ncc(-c3ccnc(N(C)C)n3)c12 | binding | 1 µM | 65 |
| Cc1c(C(=O)O)cc(-c2ccc(C3CCNCC3)cc2)c2ccc(-c3ccc(C(F)(F)F)cc3)cc12 | cell-free assay, competition with immobilised ligand | 1 µM | 100 |
| CCN1CCN(Cc2ccc(C(=O)Nc3ccc(C)c(Oc4ccc5c(c4)CC(=O)N5)c3)cc2C(F)(F)F)CC1 | binding, competition with immobilised ligand | 1 µM | 100 |
| CNC(=O)Nc1ccc2c(c1)[C@@]1(CC2)OC(=O)N(CC(=O)N(Cc2ccc(F)cc2)[C@@H](C)C(F)(F)F)C1=O | cell-free assay, competition with immobilised ligand | 1 µM | 71 |
| O=C(NCCCN1CCOCC1)c1ccc(Nc2nccc(-c3cc4ccccc4s3)n2)cc1 | binding, competition with immobilised ligand | 1 µM | 45 |
| CN(C)c1nccc(-c2cnn3ncccc23)n1 | binding | 1 µM | 58 |
| c1ccc(N2CCN(Cc3nc4ccccc4[nH]3)CC2)nc1 | cell-free assay, competition with immobilised ligand | 1 µM | 100 |
| C[C@@H]1CCN(c2nccc(-c3cnn4ncccc34)n2)C1 | binding | 1 µM | 20 |
| COCCOc1nc(-c2ccc(Cl)nc2)nc2c1CN(C(=O)c1ncn3ccccc13)CC2 | cell-free assay, competition with immobilised ligand | 0.1 µM | 100 |
